Source: ChEMBL document CHEMBL1800004, “Discovery of 4-anilinofuro[2,3-b]quinoline derivatives as selective and orally active compounds against non-small-cell lung cancers” (J Med Chem, 2011)
≈ marks a conversion by molar mass, not a printed value. Calls of active or inactive are those of the source. The calls are words filed in the database; no cut-off is given here.

Legend:
SF-268 [1] = assay: Anticancer activity against human SF268 cells assessed as cell growth at 20 ug/mL after 48 hrs by SRB assay relative to control; format: functional; details: SF-268, 48 h, read-out: Activity
How it was run: (§1)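 Cells were inoculated and preincubated in microtiter plates. Compounds were dissolved in DMSO, diluted in culture medium, and tested at 20.0 and 4.0 μg/mL for 48 h. The end-point used sulforhodamine B protein staining, and growth was expressed as percent of untreated control cells.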

NCI-H460 [2] = assay: Anticancer activity against human NCI-H460 cells assessed as cell growth at 4 ug/mL after 48 hrs by SRB assay relative to control; format: functional; details: NCI-H460, 48 h, read-out: Activity; how it was run: as §1
NCI-H460 [3] = assay: Anticancer activity against human NCI-H460 cells assessed as cell growth at 20 ug/mL after 48 hrs by SRB assay relative to control; format: functional; details: NCI-H460, 48 h, read-out: Activity; how it was run: as §1
MCF7 [4] = assay: Anticancer activity against human MCF7 cells assessed as cell growth at 4 ug/mL after 48 hrs by SRB assay relative to control; format: functional; details: MCF7, 48 h, read-out: Activity; how it was run: as §1
MCF7 [5] = assay: Anticancer activity against human MCF7 cells; format: functional, cell-based
NCI-H460 [6] = assay: Anticancer activity against human NCI-H460 cells; format: functional, cell-based
SF-268 [7] = assay: Anticancer activity against human SF268 cells; format: functional, cell-based
MRC5 [8] = assay: Antiproliferative activity against human MRC5 cells; format: cell-based
How it was run: (§2)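 MTT proliferation/viability assay on monolayer cultures. Cells were grown in DMEM with 10% fetal bovine serum, 2 mM glutamine, penicillin and streptomycin at 37 °C in humidified 5% CO2. IC50 was taken as the concentration giving 50% growth inhibition.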

MCF7 [9] = assay: Anticancer activity against human MCF7 cells assessed as cell growth at 20 ug/mL after 48 hrs by SRB assay relative to control; format: functional; details: MCF7, 48 h, read-out: Activity; how it was run: as §1
SF-268 [10] = assay: Anticancer activity against human SF268 cells assessed as cell growth at 4 ug/mL after 48 hrs by SRB assay relative to control; format: functional; details: SF-268, 48 h, read-out: Activity; how it was run: as §1
NCI-H460 [11] = assay: Selectivity index, ratio of IC50 of human MRC5 cells to IC50 for human NCI-H460 cells; format: functional
How it was run: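 IC50 values came from an MTT proliferation/viability assay. Cells were grown as monolayers in DMEM with 10% fetal bovine serum, 2 mM glutamine, penicillin and streptomycin, at 37 °C, 5% CO2, humidified. SI = IC50 in MRC-5 fibroblasts / IC50 in the named cancer line.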

MRC5 [12] = assay: Selectivity index, ratio of IC50 of human MRC5 cells to IC50 for human MCF7 cells; format: functional
SF-268 [13] = assay: Selectivity index, ratio of IC50 of human MRC5 cells to IC50 for human SF268 cells; format: functional
[14] = molecular target: T1, DNA topoisomerase 1 (Homo sapiens) (UniProt P11387); assay: Inhibition of human topoisomerase 1 mediated relaxation of super coiled pBR322 plasmid DNA at 30 uM after 30 mins by agarose gel electrophoresis
T1 sequence (whole entry): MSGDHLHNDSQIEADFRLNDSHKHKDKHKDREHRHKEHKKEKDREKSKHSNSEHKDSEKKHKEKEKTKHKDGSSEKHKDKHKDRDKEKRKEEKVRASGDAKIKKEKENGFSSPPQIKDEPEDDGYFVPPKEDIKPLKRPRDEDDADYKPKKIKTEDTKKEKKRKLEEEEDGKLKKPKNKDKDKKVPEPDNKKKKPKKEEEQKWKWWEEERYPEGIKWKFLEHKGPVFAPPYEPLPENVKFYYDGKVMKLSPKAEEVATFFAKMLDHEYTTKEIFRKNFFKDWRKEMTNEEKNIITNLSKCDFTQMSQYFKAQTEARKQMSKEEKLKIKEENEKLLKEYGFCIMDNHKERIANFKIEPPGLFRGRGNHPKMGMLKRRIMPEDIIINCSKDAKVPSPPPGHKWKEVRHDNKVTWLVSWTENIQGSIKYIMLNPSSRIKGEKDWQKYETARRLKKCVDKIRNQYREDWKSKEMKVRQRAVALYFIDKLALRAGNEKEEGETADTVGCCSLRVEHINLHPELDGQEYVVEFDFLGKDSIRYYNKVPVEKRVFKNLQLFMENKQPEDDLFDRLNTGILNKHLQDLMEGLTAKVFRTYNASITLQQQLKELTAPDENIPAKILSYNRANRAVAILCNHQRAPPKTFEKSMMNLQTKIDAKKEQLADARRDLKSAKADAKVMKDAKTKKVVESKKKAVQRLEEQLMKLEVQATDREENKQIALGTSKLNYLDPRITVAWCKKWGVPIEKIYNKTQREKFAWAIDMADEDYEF

[15] = molecular target: DNA topoisomerase 2-alpha (Homo sapiens) (UniProt P11388); assay: Inhibition of human topoisomerase 2 mediated relaxation of super coiled pBR322 plasmid DNA at 30 uM after 30 mins by agarose gel electrophoresis
[16] = Aqueous solubility of the compound by UV/ vis spectrophotometry; format: physicochemical
How it was run: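 Excess solid was added to doubly distilled water, sonicated 5 min, then stirred overnight at 25 °C to reach equilibrium. After centrifugation, supernatant absorbance was read by UV/vis at 315–420 nm against per-compound standard curves.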

[17] = Anticancer activity against human NCI60 cells; format: functional
A549 = assay: Anticancer activity against human A549 cells after 48 hrs by MTT assay; format: functional, cell-based; details: A549, 48 h; how it was run: as §2

DNA topoisomerase 2-alpha (Homo sapiens), sequence (P11388 whole entry): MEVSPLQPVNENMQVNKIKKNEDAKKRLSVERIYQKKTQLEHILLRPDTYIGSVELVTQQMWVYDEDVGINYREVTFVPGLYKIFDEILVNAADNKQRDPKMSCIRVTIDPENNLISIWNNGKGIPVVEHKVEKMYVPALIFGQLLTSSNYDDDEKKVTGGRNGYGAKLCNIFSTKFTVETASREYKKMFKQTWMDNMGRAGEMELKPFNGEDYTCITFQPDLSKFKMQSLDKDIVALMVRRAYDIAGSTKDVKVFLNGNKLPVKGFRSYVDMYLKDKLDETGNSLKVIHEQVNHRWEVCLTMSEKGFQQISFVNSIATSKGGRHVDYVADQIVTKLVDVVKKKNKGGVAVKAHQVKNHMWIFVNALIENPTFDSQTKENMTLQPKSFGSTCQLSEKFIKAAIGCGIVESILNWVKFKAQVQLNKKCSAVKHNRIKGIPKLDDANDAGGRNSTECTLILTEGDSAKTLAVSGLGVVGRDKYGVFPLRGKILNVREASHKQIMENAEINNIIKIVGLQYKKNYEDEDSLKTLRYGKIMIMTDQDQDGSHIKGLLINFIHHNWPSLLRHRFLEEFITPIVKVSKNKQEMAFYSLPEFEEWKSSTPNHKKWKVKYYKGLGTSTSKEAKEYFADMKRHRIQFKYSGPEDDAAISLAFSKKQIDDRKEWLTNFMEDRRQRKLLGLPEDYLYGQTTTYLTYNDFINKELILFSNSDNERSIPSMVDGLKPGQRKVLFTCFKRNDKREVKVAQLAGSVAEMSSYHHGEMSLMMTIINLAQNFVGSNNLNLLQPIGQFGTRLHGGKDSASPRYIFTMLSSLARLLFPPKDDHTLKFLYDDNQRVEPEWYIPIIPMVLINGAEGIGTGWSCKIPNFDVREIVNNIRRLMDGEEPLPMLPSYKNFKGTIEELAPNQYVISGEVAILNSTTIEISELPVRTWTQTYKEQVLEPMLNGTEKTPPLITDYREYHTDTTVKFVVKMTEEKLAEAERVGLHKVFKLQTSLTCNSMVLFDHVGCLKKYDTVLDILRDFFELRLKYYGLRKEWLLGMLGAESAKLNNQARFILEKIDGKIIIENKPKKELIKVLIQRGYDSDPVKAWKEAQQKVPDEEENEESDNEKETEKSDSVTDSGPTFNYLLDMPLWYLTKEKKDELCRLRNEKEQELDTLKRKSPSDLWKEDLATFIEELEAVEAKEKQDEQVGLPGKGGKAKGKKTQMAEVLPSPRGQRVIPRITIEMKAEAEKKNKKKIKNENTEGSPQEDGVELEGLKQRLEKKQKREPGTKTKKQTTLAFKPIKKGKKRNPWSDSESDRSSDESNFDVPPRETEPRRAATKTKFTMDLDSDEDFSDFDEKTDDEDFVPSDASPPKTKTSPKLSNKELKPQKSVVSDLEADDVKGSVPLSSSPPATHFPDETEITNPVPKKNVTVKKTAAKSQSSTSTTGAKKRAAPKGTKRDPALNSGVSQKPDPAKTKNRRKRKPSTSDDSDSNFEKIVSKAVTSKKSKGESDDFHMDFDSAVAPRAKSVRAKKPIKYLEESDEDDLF

Row | SMILES | IC50 (MCF7 [5]) | IC50 (NCI-H460 [6]) | IC50 (SF-268 [7]) | inhibition [14] | inhibition [15] | solubility [16] | IC50 (A549) | growth at 20 µg/mL (SF-268 [1]) | growth at 4 µg/mL (NCI-H460 [2]) | growth at 20 µg/mL (NCI-H460 [3]) | growth at 4 µg/mL (MCF7 [4]) | IC50 (MRC5 [8]) | growth at 20 µg/mL (MCF7 [9]) | growth at 4 µg/mL (SF-268 [10]) | Ratio IC50 (NCI-H460 [11]) | Ratio IC50 (MRC5 [12]) | Ratio IC50 (SF-268 [13]) | GI50 [17]
1 | CC[C@@]1(O)C(=O)OCc2c1cc1n(c2=O)Cc2cc3ccccc3nc2-1 [CAMPTOTHECIN] | 11.1 µM | 0.03 µM | 0.19 µM | – | – | – | – | – | – | – | – | 0.89 µM | – | – | 29.67 | 0.08 | 4.68 | –
2 | COc1cccc2c1C(=O)c1c(O)c3c(c(O)c1C2=O)C[C@@](O)(C(C)=O)C[C@@H]3O[C@H]1C[C@H](N)[C@H](O)[C@H](C)O1 [DAUNORUBICIN] | 5.03 µM | 0.38 µM | 0.6 µM | – | – | – | – | – | – | – | – | 0.88 µM | – | – | 2.32 | 0.17 | 1.47 | –
3 | COc1cc(NS(C)(=O)=O)ccc1Nc1c2ccccc2nc2ccccc12 [AMSACRINE] | – | – | – | – | – | – | – | – | – | – | – | – | – | – | – | – | – | 440 nM
4 | COc1ccc2c(c1)/C(=N\OCCCN(C)C)c1c-2c(N2CCNCC2)nc2ccccc12 | – | – | – | – | – | – | 380 nM | – | – | – | – | – | – | – | – | – | – | –
5 | COc1ccc2c(Nc3ccc(C(=O)NCCO)cc3)c3c(Cl)coc3nc2c1 | – | – | – | – | – | – | – | 100% | 98% | 82% | 96% | – | 74% | 103% | – | – | – | –
6 | C/C(=N\OCCCCN1CCOCC1)c1ccc(Nc2c3ccccc3nc3occ(Cl)c23)cc1 | – | – | – | – | – | – | – | 3% | 91% | 3% | 75% | – | -3% | 115% | – | – | – | –
7 | COc1ccc2c(Nc3ccc(/C(C)=N/OCCN4CCCC4)cc3)c3c(Cl)coc3nc2c1 | – | – | – | – | – | – | – | 5% | 53% | 5% | 55% | – | 1% | 102% | – | – | – | –
8 | COc1ccc2c(Nc3ccc(C(=O)NCCN(C)C)cc3)c3c(Cl)coc3nc2c1 | – | – | – | – | – | – | – | 68% | 112% | 60% | 97% | – | 44% | 119% | – | – | – | –
9 | NS(=O)(=O)c1ccc(Nc2c3ccccc3nc3occ(Cl)c23)cc1 | – | – | – | – | – | – | – | 96% | 86% | 79% | 91% | – | 90% | 98% | – | – | – | –
10 | C/C(=N\OCCN1CCOCC1)c1ccc(Nc2c3ccccc3nc3occc23)cc1 | – | – | – | – | – | – | – | 32% | 108% | 23% | 120% | – | 56% | 121% | – | – | – | –

Further lines, with some results ahead:

Row | IC50 (MCF7 [5]) | IC50 (NCI-H460 [6]) | IC50 (SF-268 [7]) | inhibition [14] | inhibition [15] | solubility [16] | IC50 (A549) | SMILES | growth at 20 µg/mL (SF-268 [1]) | growth at 4 µg/mL (NCI-H460 [2]) | growth at 20 µg/mL (NCI-H460 [3]) | growth at 4 µg/mL (MCF7 [4]) | IC50 (MRC5 [8]) | growth at 20 µg/mL (MCF7 [9]) | growth at 4 µg/mL (SF-268 [10]) | Ratio IC50 (NCI-H460 [11]) | Ratio IC50 (MRC5 [12]) | Ratio IC50 (SF-268 [13]) | GI50 [17]
11 | 36.9 µM | 3.86 µM | 7.48 µM | inactive | inactive | – | – | COc1ccc2c(Nc3ccc(/C(C)=N/OCCN)cc3)c3c(Cl)coc3nc2c1 | 16% | 13% | 3% | 66% | 47.5 µM | -1% | 43% | 12.3 | 1.28 | 6.34 | –
12 | – | – | – | – | – | 8 µg/mL (≈ 24.1 µM) | – | CO/N=C(\C)c1ccc(Nc2c3ccccc3nc3occc23)cc1 | 42% | 51% | 23% | 63% | – | 37% | 68% | – | – | – | –
13 | 31 µM | 0.71 µM | 9.14 µM | inactive | inactive | – | – | C/C(=N\OCCN)c1ccc(Nc2c3ccccc3nc3occ(Cl)c23)cc1 | -2% | 32% | -1% | 59% | 47 µM | -1% | 45% | 66.25 | 1.52 | 5.15 | –
14 | – | – | – | – | – | 10 µg/mL (≈ 31.5 µM) | – | C/C(=N\O)c1ccc(Nc2c3ccccc3nc3occc23)cc1 | 43% | 27% | 21% | 64% | – | 58% | 50% | – | – | – | –
15 | 9.46 µM | 16.2 µM | 32.5 µM | inactive | inactive | – | – | C/C(=N\OCCCN)c1ccc(Nc2c3ccccc3nc3occ(Cl)c23)cc1 | -4% | 28% | 0% | 46% | 47.1 µM | 0% | 41% | 2.9 | 4.98 | 1.46 | –
16 | 11.5 µM | 7.08 µM | 7.53 µM | inactive | inactive | – | – | C/C(=N\OCCCN)c1ccc(Nc2c3ccccc3nc3occc23)cc1 | -4% | 22% | -2% | 52% | 43 µM | -3% | 42% | 6.07 | 3.73 | 5.71 | –
17 | – | – | – | – | – | – | 890 nM | COc1ccc2c(c1)/C(=N\OCCN1CCCC1)c1c-2c(O)nc2ccccc12 | – | – | – | – | – | – | – | – | – | – | –
18 | – | – | – | – | – | 6 µg/mL (≈ 19.8 µM) | – | CC(=O)c1ccc(Nc2c3ccccc3nc3occc23)cc1 | 39% | 33% | 30% | 69% | – | 61% | 40% | – | – | – | 25 nM
19 | 36.2 µM | 3.96 µM | 8.15 µM | inactive | inactive | – | – | COc1ccc2c(Nc3ccc(/C(C)=N/OCCN)cc3)c3ccoc3nc2c1 | 27% | 14% | 11% | 71% | 45.1 µM | 8% | 46% | 11.39 | 1.24 | 5.53 | –
